Measurements: ChEMBL document CHEMBL4028867, “Design, Synthesis, and Characterization of N-Oxide-Containing Heterocycles with in Vivo Sterilizing Antitubercular Activity” (J Med Chem, 2017)
Converted amounts (≈) assume the structure as drawn. The source made the active and inactive calls. The rule behind the calls is not given here.

Columns and labels:
[1] = test system: Mycobacterium tuberculosis; experiment: Up-regulation of ATP synthase sub-units genes in Mycobacterium tuberculosis H37Rv at 2 times MIC90 after 4 hrs by microarray analysis; assay type: functional
[2] = Fraction unbound in human plasma at 5 uM by LC-MS/MS analysis; assay type: ADME, cell-free
Mus musculus [3] = experiment: Nephrotoxicity in BALB/c mouse assessed as change in kidney morphology at 200 mg/kg, po qd administered via gavage after 10 days by hematoxylin and eosin staining based analysis; assay type: toxicity, organism-based; details: in vivo, 240 h
In short: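 BALB/c mice dosed orally by gavage once daily at 200 mg/kg; liver and kidney sections stained with H&E and examined for tissue morphology.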

[4] = test system: Mycobacterium tuberculosis; experiment: Antitubercular activity against dormant stage Mycobacterium tuberculosis H37Rv ATCC 27294 incubated for 10 days in anaerobic condition followed by incubation for 28 hrs in ambient gaseous condition measured after day 11 by two fold serial dilution assay; assay type: functional
[5] = test system: Mycobacterium tuberculosis; experiment: Up-regulation of heat shock protein genes in Mycobacterium tuberculosis H37Rv at 2 times MIC after 4 hrs by microarray analysis; assay type: functional
Mus musculus [6] = experiment: Hepatotoxicity in BALB/c mouse assessed as change in alkaline phosphatase level in plasma at 200 mg/kg, po qd administered via gavage after 10 days; assay type: toxicity, organism-based; details: in vivo, 240 h
[7] = test system: Mycobacterium tuberculosis; experiment: Antitubercular activity against replicating stage Mycobacterium tuberculosis H37Rv ATCC 27294 after 7 days by Resazurin microtiter assay; assay type: functional; details: H37Rv ATCC 27294, 168 h
[8] = test system: Mycobacterium tuberculosis; experiment: Downregulation of htrA gene in Mycobacterium tuberculosis H37Rv at 2 times MIC90 after 4 hrs by microarray analysis; assay type: functional
Mus musculus [9] = experiment: Genotoxicity in Swiss mouse assessed as incidence of micronucleated peripheral blood reticulocytes at 50 to 500 mg/kg dosed via gavage by micronucleus assay; assay type: toxicity, organism-based; details: in vivo, po
[10] = Induction of nitric oxide release by Griess assay
In short: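 Griess assay: chemical detection of nitrite ions in solution as indicator of nitric oxide release.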

[11] = test system: Mycobacterium tuberculosis; experiment: Growth inhibition of Mycobacterium tuberculosis H37Rv exposed to plasma from BALB/c mouse treated with 300 mg/kg, po administered through microemulsion vehicle as single oral dose per gavage after 4 hrs by Resazurin microtiter assay; assay type: functional; details: read-out: GI
In short: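 The microemulsion was 10% cholesterol, 10% phosphatidylcholine/sodium oleate/polyoxyl 40 hydrogenated castor oil (3:6:8) and 80% phosphate buffer pH 7.4. Plasma taken at 0.3, 1, 2 or 4 h was tested by REMA for % Mtb growth inhibition, and plasma level was estimated against the in-vitro REMA MIC.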

Cytochrome P450 2C8 = target: T1, Cytochrome P450 2C8 (Homo sapiens, UniProt P10632); experiment: Inhibition of CYP2C8 in human liver microsomes in presence of NADPH by LC-MS/MS analysis; assay type: ADME
T1 sequence (P10632 whole entry): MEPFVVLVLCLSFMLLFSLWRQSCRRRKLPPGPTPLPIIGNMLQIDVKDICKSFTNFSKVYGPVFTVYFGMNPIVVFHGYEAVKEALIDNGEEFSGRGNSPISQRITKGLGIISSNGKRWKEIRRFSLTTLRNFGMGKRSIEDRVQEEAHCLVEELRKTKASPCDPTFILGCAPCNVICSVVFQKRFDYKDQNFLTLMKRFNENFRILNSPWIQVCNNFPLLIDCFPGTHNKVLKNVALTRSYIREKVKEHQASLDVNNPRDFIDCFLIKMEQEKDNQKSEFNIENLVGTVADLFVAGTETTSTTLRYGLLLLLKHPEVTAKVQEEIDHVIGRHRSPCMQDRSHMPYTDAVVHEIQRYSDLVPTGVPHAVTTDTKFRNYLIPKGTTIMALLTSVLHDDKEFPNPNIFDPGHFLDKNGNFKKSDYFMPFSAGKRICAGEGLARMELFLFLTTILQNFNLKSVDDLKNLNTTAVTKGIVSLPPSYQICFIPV

[12] = Apparent permeability from apical to basolateral side in human Caco2 cells by LC-MS/MS analysis; assay type: ADME, cell-based; details: caco-2
In short: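 Caco-2 monolayer permeability measured in both directions (apical-to-basolateral and basolateral-to-apical); result given as apparent permeability coefficient Papp in cm/s.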

Mus musculus [13] = experiment: Toxicity in BALB/c mouse assessed as behavioral parameter changes (hippocratic screening) at 200 mg/kg, po qd administered via gavage after 10 days; assay type: organism-based; details: in vivo, 240 h
In short: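 Mice given one daily oral gavage dose of 200 mg/kg body weight for 10 days with daily behavioural monitoring (hippocratic screening); heart, lung, spleen, kidney and liver weights compared with controls by ANOVA and Dunnett's test, p < 0.05.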

Cytochrome P450 2B6 = target: T2, Cytochrome P450 2B6 (Homo sapiens, UniProt P20813); experiment: Inhibition of CYP2B6 in human liver microsomes in presence of NADPH by LC-MS/MS analysis; assay type: ADME
T2 sequence (P20813 whole entry): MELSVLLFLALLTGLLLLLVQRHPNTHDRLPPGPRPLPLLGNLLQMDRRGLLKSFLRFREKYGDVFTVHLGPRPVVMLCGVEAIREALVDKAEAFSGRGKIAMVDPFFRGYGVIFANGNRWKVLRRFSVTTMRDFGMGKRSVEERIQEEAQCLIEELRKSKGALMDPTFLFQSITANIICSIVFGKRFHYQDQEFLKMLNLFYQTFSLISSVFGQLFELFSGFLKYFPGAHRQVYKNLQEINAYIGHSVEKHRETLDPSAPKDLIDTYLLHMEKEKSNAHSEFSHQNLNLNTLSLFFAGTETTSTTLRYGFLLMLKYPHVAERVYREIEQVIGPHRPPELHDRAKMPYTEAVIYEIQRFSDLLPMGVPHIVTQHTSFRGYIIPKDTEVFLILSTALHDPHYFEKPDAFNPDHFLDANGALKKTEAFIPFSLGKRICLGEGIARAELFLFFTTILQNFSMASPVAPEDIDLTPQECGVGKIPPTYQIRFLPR

Mus musculus [14] = experiment: Hepatotoxicity in BALB/c mouse assessed as change in aspartate aminotransferase level in plasma at 200 mg/kg, po qd administered via gavage after 10 days; assay type: toxicity, organism-based; details: in vivo, 240 h
Mus musculus [15] = experiment: Nephrotoxicity in BALB/c mouse assessed as change in urea level in blood at 200 mg/kg, po qd administered via gavage after 10 days; assay type: toxicity, organism-based; details: in vivo, 240 h

In the case of `O=C(N/N=C/c1ccc2no[n+]([O-])c2c1)c1ccncc1`, the Activity [1] is reported as “Active”, the fraction unbound at 5 µM [2] is reported as 0.465 and the Activity (Mus musculus [3]) is reported as “Non-Toxic”. The MIC90 [4] was 6.62 µM (≈ 1.88 µg/mL), the Activity [5] was “inactive” and the Activity (Mus musculus [6]) was “Non-Toxic”. The MIC90 [7] was 1.1 to 5.84 µM (≈ 0.312 to 1.65 µg/mL), the Activity [8] was “Active” and the Activity (Mus musculus [9]) was “Non-Toxic”. For the same molecule, the Activity [10] was “inactive”, the inhibition in vivo at 300 mg/kg [11] was 51.3% and the IC50 (Cytochrome P450 2C8) was over 20 µM. The Papp [12] was 5.67 ×10⁻⁶ cm/s, the Activity (Mus musculus [13]) was “Non-Toxic” and the IC50 (Cytochrome P450 2B6) was over 20 µM. For the same molecule, the Activity (Mus musculus [14]) was “Non-Toxic” and the Activity (Mus musculus [15]) was “Toxic”.
